Laboratory results from ChEMBL document CHEMBL2169771, “Mechanistic aspects of the photodynamic inactivation of Candida albicans induced by cationic porphyrin derivatives” (Eur J Med Chem, 2012).
Activity calls are given as the source filed them. The rule behind the calls is not given here.

Key:
Candida albicans [1] = experiment: Antifungal activity against 10^7 CFU/mL Candida albicans PC31 assessed as cell survival at 5 uM preincubated for 30 mins in dark followed by irradiation measured after 30 mins; assay type: functional
In short: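 C. albicans PC31 grown overnight in Sabouraud broth at 37 °C to stationary phase, then resuspended in 10 mM PBS pH 7.0 at ~10^7 CFU/mL. Incubated with 5 µM porphyrin for 30 min in the dark at 37 °C. Irradiated 30 min with visible light from a 150 W lamp, water-filtered (fluence 162 J/cm²). CFU counted on Sabouraud agar after ~48 h at 37 °C, plated in triplicate. Three separate experiments, mean ± SD.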

Nucleic Acid [2] = experiment: Binding affinity to calf thymus DNA assessed as DNA cleavage at 20 uM after 2 hrs irradiation by agarose gel electrophoresis; assay type: nucleic-acid assay; details: Bos taurus
In short: (§1)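 Calf thymus DNA (1.3 × 10^-4 M, base pairs) was mixed with 20 µM sensitizer in TE buffer (10 mM Tris-HCl, 1 mM EDTA, pH 7.6). Mixtures were irradiated in open tubes with visible light (90 mW/cm²) at room temperature for 1–5 h; dark controls were included. Samples were run on 1% agarose in TBE at 2.9 V/cm for 2 h.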

Candida albicans [3] = experiment: Antifungal activity against 10^7 CFU/mL Candida albicans PC31 preincubated for 30 mins in dark followed by irradiation measured after 30 mins; assay type: functional, organism-based; details: PC31, light or radiation study
In short: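 IC50 was derived from PBS suspensions of PC31 (~10^7 CFU/mL) treated with 0.1–10 µM porphyrin for 30 min in the dark at 37 °C. Cells were then irradiated for 30 min with water-filtered visible light from a 150 W lamp. Survival was counted as CFU on Sabouraud agar after ~48 h at 37 °C.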

Nucleic Acid [4] = experiment: Binding affinity to calf thymus DNA by spectrophotometric analysis; assay type: nucleic-acid assay; details: Bos taurus
In short: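 Absorbance titration: concentrated calf thymus DNA stock was added to ~2 µM porphyrin in PBS. Apparent KDNA was calculated from the Soret-maximum absorbance change, assuming 1:1 stoichiometry and DNA in large excess, via a double-reciprocal fit (1/ΔA vs 1/[DNA]). Three separate experiments, mean ± SD.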

Nucleic Acid [5] = experiment: Binding affinity to Candida albicans PC31 DNA assessed as genomic DNA cleavage at 5 uM preincubated for 30 mins in dark followed by irradiation measured after 30 mins by agarose gel electrophoresis; assay type: nucleic-acid assay
In short: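 PC31 cells (~10^7 CFU/mL in PBS) received 5 µM sensitizer for 30 min at 37 °C in the dark, then 30 min visible light (162 J/cm²). Genomic DNA was extracted with a commercial kit immediately after irradiation. It was run on 1% agarose in TBE (pH 8) at 2.9 V/cm for 2 h beside an irradiated control.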

Candida albicans [6] = experiment: Antifungal activity against 10^6 CFU/mL Candida albicans PC31 assessed as cell survival at 5 uM preincubated for 30 mins in dark followed by irradiation measured after 30 mins; assay type: functional
Nucleic Acid [7] = experiment: Binding affinity to calf thymus DNA assessed as DNA cleavage at 20 uM after 1 hr irradiation by agarose gel electrophoresis; assay type: nucleic-acid assay; details: Bos taurus; in short: as §1
Candida albicans [8] = experiment: Photocytotoxicity against Candida albicans PC31 assessed as change in cell morphology at 5 to 10 uM preincubated for 30 mins in dark followed by irradiation measured after 30 mins by transmission electron microscopy; assay type: functional, organism-based
In short: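 PC31 suspensions (~10^7 CFU/mL) were given 5 or 10 µM sensitizer for 30 min in the dark at 37 °C, then irradiated 30 min with visible light (162 J/cm²). Cells were fixed in 4% formaldehyde/2% glutaraldehyde in 0.1 M cacodylate for 2 h, then post-fixed in 1% OsO4. They were acetone-dehydrated, Araldite-embedded, cut at 80–100 nm, stained with uranyl acetate and lead citrate, and imaged by TEM.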

Candida albicans [9] = experiment: Photocytotoxicity against Candida albicans PC31 assessed as release of intracellular DNA and protein at 5 uM preincubated for 30 mins in dark followed by irradiation measured after 30 mins by UV-vis spectroscopic analysis; assay type: functional, organism-based
In short: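 PC31 cells (~10^7 CFU/mL in 2 mL PBS) were incubated with 5 µM porphyrin for 30 min in the dark, then irradiated 30 min with visible light (162 J/cm²). After centrifugation at 13,000 rpm for 5 min, supernatants were scanned by UV–visible spectroscopy, with absorbance at 260 nm taken as the release read-out. Freeze–thaw lysis in liquid nitrogen gave the positive control.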

Nucleic Acid [10] = experiment: Binding affinity to calf thymus DNA assessed as reduction in electrophoretic DNA mobility at 20 uM after 1 to 5 hrs irradiation by agarose gel electrophoresis; assay type: nucleic-acid assay; details: Bos taurus
In short: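 Calf thymus double-stranded DNA (1.3 × 10^-4 M, in base pairs) mixed with 20 μM sensitizer in TE buffer (10 mM Tris-HCl, 1 mM EDTA, pH 7.6). Irradiated with visible light (90 mW/cm²) at room temperature for 1, 2, 3, 4 or 5 h. Samples then run on 1% agarose gels in TBE buffer (pH 8) at 2.9 V/cm for 2 h. Controls: DNA alone, DNA with sensitizer in dark, irradiated DNA.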

Nucleic Acid [11] = experiment: Binding affinity to calf thymus DNA assessed as DNA cleavage at 20 uM after 5 hrs irradiation by agarose gel electrophoresis; assay type: nucleic-acid assay; details: Bos taurus; in short: as §1
Nucleic Acid [12] = experiment: Binding affinity to calf thymus DNA assessed as DNA cleavage at 20 uM by agarose gel electrophoresis in absence of irradiation; assay type: nucleic-acid assay; details: Bos taurus; in short: as §1

SMILES	log10CFU/ml (Candida albicans [1])	Activity (Nucleic Acid [2]) [%]	IC50 (Candida albicans [3]) [nM]	Kapp (Nucleic Acid [4]) [×10⁵ /M]	Activity (Nucleic Acid [5])	log10CFU/ml (Candida albicans [6])	Activity (Nucleic Acid [7]) [%]	Activity (Candida albicans [8])	Activity (Candida albicans [9])	Activity (Nucleic Acid [10])	Activity (Nucleic Acid [11]) [%]	Activity (Nucleic Acid [12])
C[N+](C)(C)c1ccc(-c2c3nc(c(-c4ccc([N+](C)(C)C)cc4)c4ccc([nH]4)c(-c4ccc([N+](C)(C)C)cc4)c4nc(c(-c5ccc([N+](C)(C)C)cc5)c5ccc2[nH]5)C=C4)C=C3)cc1	3.5	> 90	230	7.5	inactive	5	59.3	Active	inactive			
C[n+]1ccc(-c2c3nc(c(-c4cc[n+](C)cc4)c4ccc([nH]4)c(-c4cc[n+](C)cc4)c4ccc([nH]4)c(-c4cc[n+](C)cc4)c4nc2C=C4)C=C3)cc1 [TMPYP4]	3.5		410	4.4	inactive	5		Active	inactive	Active		
C[N+](C)(C)c1ccc(-c2c3nc(c(-c4ccc([N+](C)(C)C)cc4)c4ccc([nH]4)c(-c4ccc([N+](C)(C)C)cc4)c4nc(c(-c5ccc(C(F)(F)F)cc5)c5ccc2[nH]5)C=C4)C=C3)cc1	3.5		160	6.7	inactive	5	19.7	Active	inactive		50	inactive
